Data set [1] in a line: Oral bioavailability in rhesus monkey at 60 mg/kg. The format is ADME, organism-based, Macaca mulatta. The following applies: in vivo.
A short description of data set [2]: Terminal phase half life in rhesus monkey. The format is ADME, organism-based, Macaca mulatta. The following applies: in vivo.
The nature of data set [3]: Cmax in rhesus monkey. Conditions: in vivo. The format is ADME, organism-based, Macaca mulatta.
Data set [4] can be described thus: Oral bioavailability in rhesus monkey. The format is ADME, organism-based, Macaca mulatta. Conditions: in vivo.
For data set [5], the system named is Rhesus monkey. Put plainly: AUC in rhesus monkey. The format is ADME, organism-based, Macaca mulatta, Plasma. The following applies: in vivo.
Data set [6] in a line: Central volume of distribution in rhesus monkey. The format is ADME, organism-based, Macaca mulatta. The following applies: in vivo, read-out: Vc.
Data set [7] in a line: Volume of distribution at steady state in rhesus monkey. In kind it is ADME, organism-based, Macaca mulatta. Conditions: in vivo, read-out: Vdss.
A short description of data set [8]: Systemic clearance in rhesus monkey at 33.3 mg/kg, iv. In kind it is ADME, organism-based, Macaca mulatta. On the set-up: dose 33.3 mg/kg, route intravenous. The following applies: in vivo. The essentials: (§1)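 Rhesus monkeys (three) got a single 33.3 mg/kg dose orally by gastric intubation in water, then i.v. in saline after a washout of at least 4 weeks. Animals were under ketamine/Telazol anesthesia. Femoral-vein blood was drawn at 0–24 h. Serum was acetonitrile-extracted with AZT internal standard and assayed by HPLC-UV at 266 nm. Parameters came from a simultaneous two-compartment fit weighted 1/(predicted)2. F was from AUCoral = F x AUCi.v.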

Data set [9] is described as follows: Central volume of distribution in rhesus monkey at 33.3 mg/kg, iv. Conditions: in vivo, read-out: Vc. The format is ADME, organism-based, Macaca mulatta. Also noted: dose 33.3 mg/kg, route intravenous. The essentials:
as §1

The nature of data set [10]: Terminal phase half life in rhesus monkey at 33.3 mg/kg, iv. The format is ADME, organism-based, Macaca mulatta. Also noted: dose 33.3 mg/kg, route intravenous. The following applies: in vivo. Put shortly:
as §1

Data set [11] in a line: Volume of distribution at steady state in rhesus monkey at 33.3 mg/kg, iv. Conditions: in vivo, read-out: Vdss. In kind it is ADME, organism-based, Macaca mulatta. On the set-up: dose 33.3 mg/kg, route intravenous. The essentials:
as §1

Data set [12] can be described thus: AUC in rhesus monkey at 33.3 mg/kg, iv. In kind it is ADME, organism-based, Macaca mulatta. Also noted: dose 33.3 mg/kg, route intravenous. Conditions: plasma. The essentials:
as §1

Data set [13] is described as follows: Mean residence time in rhesus monkey at 33.3 mg/kg, iv. The format is ADME, organism-based, Macaca mulatta. On the set-up: dose 33.3 mg/kg, route intravenous. The following applies: in vivo. Put shortly:
as §1

Data set [14] is described as follows: Renal clearance in rhesus monkey at 33.3 mg/kg, iv. On the set-up: dose 33.3 mg/kg, route intravenous. In kind it is ADME, organism-based, Macaca mulatta, Kidney. Conditions: in vivo, read-out: CL_renal (converted). Put shortly: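 Renal clearance was derived by fitting 0–8 h urinary excretion (HPLC-UV) to dXu/dt = Clrenal x Cp. Cp was the serum concentration predicted by the two-compartment serum fit, and the urine fit was unweighted. Dose was 33.3 mg/kg.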

Data set [15] can be described thus: AUC in rhesus monkey at 33.3 mg/kg, po. The format is ADME, organism-based, Macaca mulatta. On the set-up: dose 33.3 mg/kg, route oral. Conditions: plasma. The essentials:
as §1

Data set [16] is described as follows: Mean residence time in rhesus monkey at 33.3 mg/kg, po. On the set-up: dose 33.3 mg/kg, route oral. In kind it is ADME, organism-based, Macaca mulatta. Conditions: in vivo. The essentials:
as §1

Data set [17] is described as follows: Tmax in rhesus monkey at 33.3 mg/kg, po. The format is ADME, organism-based, Macaca mulatta. Also noted: dose 33.3 mg/kg, route oral. Conditions: in vivo. The essentials:
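Oral gastric-intubation dose of 33.3 mg/kg in water given to rhesus monkeys under ketamine/Telazol anesthesia. Serial femoral-vein serum was sampled from 0.25 to 24 h and assayed by reverse-phase HPLC-UV at 266 nm. Time of peak was taken from a two-compartment model fitted with an absorption lag.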

Data set [18] is described as follows: Cmax in rhesus monkey at 33.3 mg/kg, po. Also noted: dose 33.3 mg/kg, route oral. The following applies: in vivo. In kind it is ADME, organism-based, Macaca mulatta. The essentials: as §1
Data set [19] can be described thus: Oral bioavailability in rhesus monkey at 33.3 mg/kg. The following applies: in vivo. In kind it is ADME, organism-based, Macaca mulatta. The essentials: as §1
A short description of data set [20]: Biodistribution in rhesus monkey urine assessed as dose recovered unchanged at 33.3 mg/kg, po after 8 hrs. The format is ADME, organism-based, Macaca mulatta. On the set-up: dose 33.3 mg/kg, route oral. Conditions: read-out: Drug uptake. The essentials:
(§2)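 Monkeys were catheterized and dosed with 33.3 mg/kg by i.v. or oral route under anesthesia. Urine was collected in intervals over 0–8 h. Untreated urine was incubated 12 h at 37°C in acetate/phosphate buffer pH 5.8 and spiked with AZT internal standard. Unchanged drug was quantified by HPLC-UV at 266 nm against urine standard curves of 0.1–100 µg/ml.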

The nature of data set [21]: Biodistribution in rhesus monkey urine assessed as dose recovered unchanged at 33.3 mg/kg, iv after 8 hrs. The format is ADME, organism-based, Macaca mulatta. Conditions: read-out: Drug uptake. Also noted: dose 33.3 mg/kg, route intravenous. The essentials: as §2
In data set [22] the test system is Rhesus monkey. Nature of the data set: Drug elimination in rhesus monkey assessed as beta-dioxolane-thymine-glucuronide elimination at 33.3 mg/kg, po. The format is ADME, organism-based, Macaca mulatta. Also noted: dose 33.3 mg/kg, route oral. The following applies: in vivo. The essentials: (§3)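 Glucuronide was estimated indirectly in 0–8 h urine after a 33.3 mg/kg i.v. or oral dose. Urine was treated with β-glucuronidase (500 U/ml, freshly prepared) in acetate/phosphate buffer pH 5.8 for 12 h at 37°C. Untreated urine served as the parallel sample. Glucuronide was taken as the difference in parent drug between the two samples by HPLC-UV. Its presence was screened by ESI MS/MS.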

For data set [23], the system named is Rhesus monkey. Put plainly: Drug elimination in rhesus monkey assessed as beta-dioxolane-thymine-glucuronide elimination at 33.3 mg/kg, iv. Also noted: dose 33.3 mg/kg, route intravenous. Conditions: in vivo. The format is ADME, organism-based, Macaca mulatta. Put shortly:
as §3

Data set [24] in a line: Drug level in rhesus monkey cerebrospinal fluid at 33.3 mg/kg, iv after 1 hr. In kind it is ADME, organism-based, Macaca mulatta. Conditions: read-out: Drug uptake. Also noted: dose 33.3 mg/kg, route intravenous. The essentials:
(§4)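 Cerebrospinal fluid was drawn by cisternal or lumbar tap 1 and 2 h after a 33.3 mg/kg i.v. or oral dose in anesthetized rhesus monkeys. Samples were kept frozen at –70°C. AZT internal standard was added, and the sample was injected directly for HPLC-UV at 266 nm against water-based standards of 0.1–25 µg/ml.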

Data set [25] is described as follows: Drug level in rhesus monkey cerebrospinal fluid at 33.3 mg/kg, iv after 2 hrs. The format is ADME, organism-based, Macaca mulatta. On the set-up: dose 33.3 mg/kg, route intravenous. Conditions: read-out: Drug uptake. The essentials:
as §4

Data set [26] can be described thus: Drug level in rhesus monkey cerebrospinal fluid at 33.3 mg/kg, po after 1 hr. The format is ADME, organism-based, Macaca mulatta. Also noted: dose 33.3 mg/kg, route oral. The following applies: read-out: Drug uptake. The essentials:
as §4

The nature of data set [27]: Drug level in rhesus monkey cerebrospinal fluid at 33.3 mg/kg, po after 2 hrs. Also noted: dose 33.3 mg/kg, route oral. In kind it is ADME, organism-based, Macaca mulatta. The following applies: read-out: Drug uptake. The essentials:
as §4

Data set [28] can be described thus: Ratio of drug level in cerebrospinal fluid to plasma of rhesus monkey at 33.3 mg/kg, iv after 1 hr. The format is ADME, organism-based, Macaca mulatta, CSF/Plasma. On the set-up: dose 33.3 mg/kg, route intravenous. The essentials: (§5)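 CSF was taken by cisternal or lumbar tap at 1 and 2 h after a 33.3 mg/kg i.v. or oral dose, along with femoral-vein serum. Both were quantified by HPLC-UV at 266 nm with AZT internal standard. The ratio was CSF concentration divided by serum concentration at the same time.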

Data set [29] in a line: Ratio of drug level in cerebrospinal fluid to plasma of rhesus monkey at 33.3 mg/kg, iv after 2 hrs. The format is ADME, organism-based, Macaca mulatta, CSF/Plasma. On the set-up: dose 33.3 mg/kg, route intravenous. The essentials: as §5
Data set [30] in a line: Ratio of drug level in cerebrospinal fluid to plasma of rhesus monkey at 33.3 mg/kg, po after 1 hr. In kind it is ADME, organism-based, Macaca mulatta, CSF/Plasma. On the set-up: dose 33.3 mg/kg, route oral. The essentials:
as §5

A short description of data set [31]: Ratio of drug level in cerebrospinal fluid to plasma of rhesus monkey at 33.3 mg/kg, po after 2 hrs. The format is ADME, organism-based, Macaca mulatta, CSF/Plasma. Also noted: dose 33.3 mg/kg, route oral. The essentials:
as §5

For data set [32], the system named is Rhesus monkey. Nature of the data set: Tlag in rhesus monkey at 33.3 mg/kg, po. The following applies: in vivo.
A short description of data set [33]: Oral bioavailability in cynomolgus monkey. In kind it is ADME, organism-based, Macaca fascicularis. The following applies: in vivo.
Data set [34] in a line: Oral bioavailability in mouse. Conditions: in vivo. In kind it is ADME, organism-based.
Data set [35] can be described thus: Oral bioavailability in human. In kind it is ADME, organism-based. The following applies: in vivo.
A short description of data set [36]: Drug elimination in monkey urine after 30 days. In kind it is ADME, organism-based, Macaca mulatta. Conditions: rhesus monkey, Activity.

As usually defined, the bioavailability is the share of a dose that reaches the circulation, judged against a reference dose that is usually intravenous. Usually half-life stands for how long it takes for the measured level to halve. `Cc1cn([C@H]2C[C@H](N=[N+]=[N-])[C@@H](CO)O2)c(=O)[nH]c1=O` [ZIDOVUDINE] gave a bioavailability in data set [1] of 90%. This compound also gave a half-life in [2] of 0.8 h.

By Cmax is commonly meant the maximum level reached in the sampled fluid or tissue. For `Nc1nc2c(ncn2[C@H]2CO[C@@H](CO)O2)c(=O)[nH]1`, in [3], the highest level (Cmax) was 50 µM.

The AUC is the area under the concentration-time curve, a measure of exposure. As for `Nc1nc(=O)n([C@H]2CO[C@@H](CO)O2)cc1F`, the bioavailability in [4] came to 38%. Further, the Cmax in [3] is 34.4 µM. Besides, the exposure (AUC) with Rhesus monkey [5] was 197 µM·h. In data set [2], this compound showed a half-life of 2.48 h. In addition, the Vd in [6] and in [7] was 0.53 L/kg in each case.

In the case of `Nc1nc(N)c2ncn([C@H]3CO[C@@H](CO)O3)c2n1` [AMDOXOVIR], the bioavailability in data set [4] came to 30%.

A word on the clearance: it is the rate of elimination divided by the concentration. For orientation: MRT means the average time that molecules of a dose stay in the body. The term Tmax denotes the time from dosing to the highest level. One may read the Kp as the ratio of the level in a tissue or fluid to that in plasma or blood. The compound `Cc1cn([C@H]2CO[C@@H](CO)O2)c(=O)[nH]c1=O` had a clearance in [8] of 0.36 L/h/kg. In addition, the Vd in [9] was determined as 0.52 L/kg; in data set [11], 1.02 L/kg. Besides, the half-life in [10] was 2.16 h. For the same compound, the area under the curve (AUC) in data set [12] came to 416 µM·h; in data set [15] it was 387 µM·h. In addition, the MRT in data set [13] was 2.88 h; in data set [16], 3.26 h. Moreover, the CL renal in data set [14] is 0.18 L/h/kg. Besides, the Tmax in data set [17] turned out to be 0.5 h. Moreover, the peak level in [18] (Cmax) was 105 µM. This compound also showed a bioavailability in data set [19] of 95%. Besides, the dose excreted at 8 h in data set [20] turned out to be 48%; in data set [21], 40%. Moreover, the Drug uptake in the data set on Rhesus monkey [22] is recorded as 8%; in the data set with Rhesus monkey [23], 4%. Moreover, the concentration at 1 h in data set [24] is 7.8 µM; in [26], 3.2 µM. In addition, the concentration at 2 h amounted to 12.3 µM in data set [25] and 4.2 µM in [27]. Moreover, the Kp at 1 h in data set [28] was determined as 0.09; in [30] it was 0.05. Moreover, the values for the concentration ratio (Kp) at 2 h in data set [29] and in data set [31] were 0.18 and 0.06, respectively. This compound yielded a Tlag in the data set on Rhesus monkey [32] of 0.51 h.

On to `Cc1cn([C@H]2C=C[C@@H](CO)O2)c(=O)[nH]c1=O` [STAVUDINE], for which the bioavailability was determined as 25% in data set [1], 83% in [33], 100% in [34] and 100% in data set [35]. For the same compound, the half-life in data set [2] is 0.8 h. In [36], this compound gave a dose excreted at 720 h of less than 50%.

For the origin of these results see ChEMBL document CHEMBL1157362, “Pharmacokinetics of the anti-human immunodeficiency virus agent 1-(beta-D-dioxolane)thymine in rhesus monkeys” (Antimicrob Agents Chemother, 2007).
